Experimental findings from ChEMBL document CHEMBL4152188, “Design, synthesis and biological evaluation of C(4) substituted monobactams as antibacterial agents against multidrug-resistant Gram-negative bacteria” (Eur J Med Chem, 2018) are described below.

≈ marks a conversion by molar mass, not a printed value. Bounds are passed on as bounds.

What all share (assay type): functional
Assay [1] has as its system Escherichia coli. The experiment in a line: Antibacterial activity against extended-spectrum beta-lactamase producing Escherichia coli isolate 212648 after 18 hrs by CLSI broth microdilution method. The following applies: isolate 212648, 18 h. (In general: In broth dilution the organism is exposed to a series of concentrations in liquid medium.)
The subject of assay [2] is Escherichia coli. The experiment in a line: Antibacterial activity against Escherichia coli isolate 210737 after 18 hrs by CLSI broth microdilution method. The following applies: isolate 210737, 18 h.
Assay [3] deals with Escherichia coli. As to the kind of experiment: Antibacterial activity against extended-spectrum beta-lactamase producing Escherichia coli isolate 208687 after 18 hrs by CLSI broth microdilution method. The following applies: isolate 208687, 18 h.
Assay [4] relates to Escherichia coli. The experiment in a line: Antibacterial activity against extended-spectrum beta-lactamase producing Escherichia coli isolate 208687 after 18 hrs in presence of BPL by CLSI broth microdilution method. As to conditions: isolate 208687, 18 h. The gist of the method: (§1)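 CLSI broth microdilution against clinical isolates (ESBL E. coli, KPC-2 MDR K. pneumoniae, IMP-4 MDR P. aeruginosa; five per species). Iron limitation: Mueller-Hinton broth supplemented with 16 mg/liter 2,2'-bipyridyl to complex iron and induce iron uptake systems. Read-out: MIC.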

Assay [5] relates to Escherichia coli. As to the kind of experiment: Antibacterial activity against Escherichia coli isolate 210737 after 18 hrs in presence of BPL by CLSI broth microdilution method. The following applies: isolate 210737, 18 h. The gist of the method:
as §1

In assay [6] the test system is Escherichia coli. As to the kind of experiment: Antibacterial activity against extended-spectrum beta-lactamase producing Escherichia coli isolate 212648 after 18 hrs in presence of BPL by CLSI broth microdilution method. The following applies: isolate 212648, 18 h. The gist of the method: as §1
Assay [7] relates to Escherichia coli. The experiment in a line: Antibacterial activity against extended-spectrum beta-lactamase producing Escherichia coli isolate 209285 after 18 hrs by CLSI broth microdilution method. The following applies: isolate 209285, 18 h.
The test system of assay [8] is Escherichia coli. The experiment in a line: Antibacterial activity against extended-spectrum beta-lactamase producing Escherichia coli isolate 209285 after 18 hrs in presence of BPL by CLSI broth microdilution method. The following applies: isolate 209285, 18 h. An outline of the steps:
as §1

In assay [9] the test system is Escherichia coli. As to the kind of experiment: Antibacterial activity against extended-spectrum beta-lactamase producing Escherichia coli isolate 106342 after 18 hrs by CLSI broth microdilution method. As to conditions: isolate 106342, 18 h.
Assay [10] concerns Escherichia coli. As to the kind of experiment: Antibacterial activity against extended-spectrum beta-lactamase producing Escherichia coli isolate 106342 after 18 hrs in presence of BPL by CLSI broth microdilution method. As to conditions: isolate 106342, 18 h. An outline of the steps: as §1
Assay [11] deals with Klebsiella pneumoniae. As to the kind of experiment: Antibacterial activity against KPC-2 producing Klebsiella pneumoniae isolate 212423 after 18 hrs by CLSI broth microdilution method. As to conditions: isolate 212423, 18 h.
The subject of assay [12] is Klebsiella pneumoniae. As to the kind of experiment: Antibacterial activity against KPC-2 producing Klebsiella pneumoniae isolate 212423 after 18 hrs in presence of BPL by CLSI broth microdilution method. As to conditions: isolate 212423, 18 h. The gist of the method:
as §1

In assay [13] the test system is Klebsiella pneumoniae. As to the kind of experiment: Selectivity index, ratio of MIC for against KPC-2 producing Klebsiella pneumoniae isolate 212423 to MIC for against KPC-2 producing Klebsiella pneumoniae isolate 212423 in presence of BPL.
Assay [14] has as its system Klebsiella pneumoniae. The experiment in a line: Antibacterial activity against KPC-2 producing Klebsiella pneumoniae isolate 209632 after 18 hrs by CLSI broth microdilution method. As to conditions: isolate 209632, 18 h.
The test system of assay [15] is Klebsiella pneumoniae. As to the kind of experiment: Antibacterial activity against KPC-2 producing Klebsiella pneumoniae isolate 209632 after 18 hrs in presence of BPL by CLSI broth microdilution method. As to conditions: isolate 209632, 18 h. The gist of the method: as §1
In assay [16] the test system is Klebsiella pneumoniae. The experiment in a line: Selectivity index, ratio of MIC for against KPC-2 producing Klebsiella pneumoniae isolate 209632 to MIC for against KPC-2 producing Klebsiella pneumoniae isolate 209632 in presence of BPL.
In assay [17] the test system is Klebsiella pneumoniae. The experiment in a line: Antibacterial activity against KPC-2 producing Klebsiella pneumoniae isolate 209735 after 18 hrs by CLSI broth microdilution method. The following applies: isolate 209735, 18 h.
In assay [18] the test system is Klebsiella pneumoniae. As to the kind of experiment: Antibacterial activity against KPC-2 producing Klebsiella pneumoniae isolate 209735 after 18 hrs in presence of BPL by CLSI broth microdilution method. As to conditions: isolate 209735, 18 h. The gist of the method:
as §1

In assay [19] the test system is Klebsiella pneumoniae. As to the kind of experiment: Selectivity index, ratio of MIC for against KPC-2 producing Klebsiella pneumoniae isolate 209735 to MIC for against KPC-2 producing Klebsiella pneumoniae isolate 209735 in presence of BPL.
For assay [20], the system named is Klebsiella pneumoniae. The experiment in a line: Antibacterial activity against KPC-2 producing Klebsiella pneumoniae isolate 212232 after 18 hrs by CLSI broth microdilution method. As to conditions: isolate 212232, 18 h.
The test system of assay [21] is Klebsiella pneumoniae. As to the kind of experiment: Antibacterial activity against KPC-2 producing Klebsiella pneumoniae isolate 212232 after 18 hrs in presence of BPL by CLSI broth microdilution method. As to conditions: isolate 212232, 18 h. The gist of the method: as §1
Assay [22] relates to Klebsiella pneumoniae. As to the kind of experiment: Selectivity index, ratio of MIC for against KPC-2 producing Klebsiella pneumoniae isolate 212232 to MIC for against KPC-2 producing Klebsiella pneumoniae isolate 212232 in presence of BPL.
The test system of assay [23] is Klebsiella pneumoniae. The experiment in a line: Antibacterial activity against KPC-2 producing Klebsiella pneumoniae isolate 212229 after 18 hrs by CLSI broth microdilution method. As to conditions: isolate 212229, 18 h.
Assay [24] concerns Klebsiella pneumoniae. As to the kind of experiment: Antibacterial activity against KPC-2 producing Klebsiella pneumoniae isolate 212229 after 18 hrs in presence of BPL by CLSI broth microdilution method. The following applies: isolate 212229, 18 h. The gist of the method:
as §1

Assay [25] deals with Klebsiella pneumoniae. The experiment in a line: Selectivity index, ratio of MIC for against KPC-2 producing Klebsiella pneumoniae isolate 212229 to MIC for against KPC-2 producing Klebsiella pneumoniae isolate 212229 in presence of BPL.
The subject of assay [26] is Pseudomonas aeruginosa. As to the kind of experiment: Antibacterial activity against IMP-4 producing Pseudomonas aeruginosa isolate 212886 after 18 hrs by CLSI broth microdilution method. The following applies: isolate 212886, 18 h.
Assay [27] relates to Pseudomonas aeruginosa. As to the kind of experiment: Antibacterial activity against IMP-4 producing Pseudomonas aeruginosa isolate 212886 after 18 hrs in presence of BPL by CLSI broth microdilution method. The following applies: isolate 212886, 18 h. An outline of the steps: as §1
Assay [28] relates to Pseudomonas aeruginosa. As to the kind of experiment: Antibacterial activity against IMP-4 producing Pseudomonas aeruginosa isolate 209471 after 18 hrs by CLSI broth microdilution method. The following applies: isolate 209471, 18 h.
Assay [29] deals with Pseudomonas aeruginosa. As to the kind of experiment: Antibacterial activity against IMP-4 producing Pseudomonas aeruginosa isolate 209471 after 18 hrs in presence of BPL by CLSI broth microdilution method. As to conditions: isolate 209471, 18 h. The gist of the method:
as §1

Assay [30] has as its system Pseudomonas aeruginosa. The experiment in a line: Antibacterial activity against IMP-4 producing Pseudomonas aeruginosa isolate 208247 after 18 hrs by CLSI broth microdilution method. As to conditions: isolate 208247, 18 h.
The test system of assay [31] is Pseudomonas aeruginosa. As to the kind of experiment: Antibacterial activity against IMP-4 producing Pseudomonas aeruginosa isolate 208247 after 18 hrs in presence of BPL by CLSI broth microdilution method. As to conditions: isolate 208247, 18 h. An outline of the steps: as §1
For assay [32], the system named is Pseudomonas aeruginosa. The experiment in a line: Antibacterial activity against IMP-4 producing Pseudomonas aeruginosa isolate 209321 after 18 hrs by CLSI broth microdilution method. As to conditions: isolate 209321, 18 h.
For assay [33], the system named is Pseudomonas aeruginosa. As to the kind of experiment: Antibacterial activity against IMP-4 producing Pseudomonas aeruginosa isolate 209321 after 18 hrs in presence of BPL by CLSI broth microdilution method. The following applies: isolate 209321, 18 h. The gist of the method:
as §1

Assay [34] concerns Pseudomonas aeruginosa. The experiment in a line: Antibacterial activity against IMP-4 producing Pseudomonas aeruginosa isolate 207272 after 18 hrs by CLSI broth microdilution method. The following applies: isolate 207272, 18 h.
In assay [35] the test system is Pseudomonas aeruginosa. As to the kind of experiment: Antibacterial activity against IMP-4 producing Pseudomonas aeruginosa isolate 207272 after 18 hrs in presence of BPL by CLSI broth microdilution method. The following applies: isolate 207272, 18 h. An outline of the steps:
as §1

As a reminder, the MIC is the lowest concentration that inhibits growth of the organism. In the case of `CC(C)C(O/N=C(\C(=O)NC1C(=O)N(S(=O)(=O)O)C1(CF)CF)c1csc(N)n1)c1cc(=O)c(O)cn1O` (centres undefined), the MIC in the assay on Escherichia coli [1], in the assay on Escherichia coli [2], in the assay with Escherichia coli [3], in the assay with Escherichia coli [4], in the assay on Escherichia coli [5] and in the assay on Escherichia coli [6] was > 64 µg/mL throughout. Also, the MIC in the assay on Escherichia coli [7], with Escherichia coli [8], in the assay on Escherichia coli [9], in the assay on Escherichia coli [10], against Klebsiella pneumoniae [11] and in the assay with Klebsiella pneumoniae [12] was > 64 µg/mL each time. The minimal inhibitory concentration (MIC) was > 64 µg/mL against Klebsiella pneumoniae [14]; > 64 µg/mL with Klebsiella pneumoniae [15]; > 64 µg/mL in the assay on Klebsiella pneumoniae [17]; > 64 µg/mL in the assay on Klebsiella pneumoniae [18]; 32 µg/mL (≈ 55.1 µM) against Klebsiella pneumoniae [20]; 4 µg/mL in the assay with Klebsiella pneumoniae [21]. The minimal inhibitory concentration (MIC) against Klebsiella pneumoniae [23], in the assay on Klebsiella pneumoniae [24], in the assay on Pseudomonas aeruginosa [26], with Pseudomonas aeruginosa [27], against Pseudomonas aeruginosa [28] and in the assay with Pseudomonas aeruginosa [29] was > 64 µg/mL each time. Moreover, the MIC with Pseudomonas aeruginosa [30] is > 64 µg/mL; in the assay with Pseudomonas aeruginosa [31] it was 64 µg/mL; against Pseudomonas aeruginosa [32], > 64 µg/mL; in the assay with Pseudomonas aeruginosa [33] it was > 64 µg/mL; in the assay on Pseudomonas aeruginosa [34] it was > 64 µg/mL; in the assay on Pseudomonas aeruginosa [35], > 64 µg/mL. The “Selectivity Index” value in the assay with Klebsiella pneumoniae [13], with Klebsiella pneumoniae [16], with Klebsiella pneumoniae [19], in the assay on Klebsiella pneumoniae [22] and in the assay with Klebsiella pneumoniae [25] was 8 in each case.
As to `C[C@@H](O)[C@H]1C(=O)N2C(C(=O)O)=C(S[C@@H]3CN[C@H](C(=O)N(C)C)C3)[C@H](C)[C@H]12` [MEROPENEM], the MIC against Escherichia coli [1] was 8 µg/mL (≈ 20.9 µM); with Escherichia coli [2], 0.125 µg/mL (≈ 0.326 µM); with Escherichia coli [3], 0.125 µg/mL (≈ 0.326 µM); in the assay with Escherichia coli [7], 1 µg/mL (≈ 2.61 µM); in the assay with Escherichia coli [9], 8 µg/mL (≈ 20.9 µM); with Klebsiella pneumoniae [20], > 64 µg/mL. Besides, the minimal inhibitory concentration (MIC) was > 64 µg/mL against Klebsiella pneumoniae [23], 32 µg/mL (≈ 83.4 µM) against Pseudomonas aeruginosa [28] and 32 µg/mL (≈ 83.4 µM) against Pseudomonas aeruginosa [30].
